From article PMC12750163 (Acta Pharmaceutica Sinica. B, 2025)

Legend:
A549 cells = experiment: PD-L1 and EVs in A549 cells treated with GW4869; type: cell-based, human; settings: 10 μmol/L
How it was run: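 A549 or LSD1-knockout A549 cells (lentiviral editing, antibiotic selection, PCR/sequencing check, single-cell cloning) are treated ± 10 μmol/L GW4869. Conditioned medium is spun 3000 × g, 10 min, 4 °C. EVs are precipitated with an equal volume of isolation reagent at 4 °C, pelleted 10,000 × g, 60 min, 4 °C, and PBS-washed. Characterisation by TEM/NTA. PD-L1, ALIX, TSG101 and CD9 are detected by western blot from equal cell numbers.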

LLC tumor-bearing mice = experiment: In vivo biodistribution; design: species or system mouse; settings: i.v., over time
How it was run: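 Cy5.5-loaded liposomes stand in for drug and anti-PD1. Free Cy5.5 or Cy5.5-nanoparticles (3 mg/kg Cy5.5 equivalent) are injected via the tail vein into LLC tumour-bearing nude mice. Mice are imaged under anaesthesia at 2, 4, 6, 8, 12 and 24 h (λex/λem 680/704 nm). Mean tumour ROI fluorescence is quantified. Organs and tumours are imaged ex vivo at 24 h.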

Row | accumulation at the tumor site compared with Cy5.5-FPNs (LLC tumor-bearing mice) | Molecule | levels of EVs and EVs-PD-L1 (A549 cells; A549 cells) | membrane PD-L1 and total PD-L1 (A549 cells; A549 cells) | membrane PD-L1 (A549 cells; LSD1-knockout A549 cells)
1 |  | O=C(/C=C/c1ccc(/C=C/C(=O)Nc2ccc(C3=NCCN3)cc2)cc1)Nc1ccc(C2=NCCN2)cc1 [GW4869] | reduced | significant accumulation | induced the accumulation
2 | much lower | Cy5.5 |  |  | 
